Measurements: article PMC5407101 (Pharmacognosy Magazine, 2017)

Columns and labels:
Format in all cases: in vitro ADME
[1] = system: UDP-glucuronosyltransferases (UGTs) in rat liver microsomes; assay: Kinetic analysis for 4-MU glucuronidation in RLM
Method in brief: (§1)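 Microsomes from livers or kidneys of untreated male Sprague-Dawley rats. Protein was 0.1 mg mL–1 (RLM) or 0.125 mg mL–1 (RKM), pre-treated on ice for 5 min with Triton X-100 (0.1 μL mg–1 RLM; 0.2 μL mg–1 RKM), in Tris-HCl pH 7.4 with MgCl2. 4-MU ranged 0-10 mM. After 5 min at 37°C, UDPGA started the 15-min reaction, stopped with TCA. 4-MUG was measured by C18 HPLC-UV at 316 nm. Km and Vmax came from a Michaelis-Menten fit.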

[2] = system: UDP-glucuronosyltransferases (UGTs) in rat kidneys microsomes; assay: Kinetic analysis for 4-MU glucuronidation in RKM
Method in brief: as §1

[3] = system: UDP-glucuronosyltransferases (UGTs) in rat liver microsomes; assay: Inhibition of 4-MU glucuronidation assay in RLM; conditions: for fold more potent inhibition of 4-MU glucuronidation with RLM than with RKM: ratio of IC50 RKM/RLM
[4] = system: UDP-glucuronosyltransferases (UGTs) in rat kidneys microsomes; assay: Kinetic analysis for p-NP glucuronidation in RKM
Method in brief: (§2)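 RLM or RKM (5 mg mL–1) was pre-treated on ice for 5 min with Triton X-100 (0.25 v/v % RLM; 0.125 v/v % RKM). Incubation was in Tris-HCl pH 7.4 with MgCl2, at seven p-NP levels (0-3,000 µM), started with UDPGA, 37°C for 30 min. The reaction was stopped with TCA and alkalinised with NaOH, and read at 405 nm. Glucuronidated p-NP was taken as blank minus unreacted, per protein and time. Km and Vmax came from a Michaelis-Menten fit.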

[5] = system: UDP-glucuronosyltransferases (UGTs) in rat liver microsomes; assay: Kinetic analysis for p-NP glucuronidation in RLM
Method in brief: as §2

[6] = read-out: Km of p-NP glucuronidation, Michaelis-Menten

Cc1cc(=O)oc2cc(O)ccc12 [4-MU, 4-methylumbelliferone]
Vmax of 4-MU glucuronidation ([1]; Michaelis-Menten, no inhibitor): 27.87 ± 1.08 nmol min^–1 mg^–1
Km ([1]; read-out: Km of 4-MU glucuronidation, Michaelis-Menten, no inhibitor): 104 ± 20 µM
Vmax of 4-MU glucuronidation ([2]; Michaelis-Menten): 12.01 ± 0.12 nmol min^–1 mg^–1
Km ([2]; read-out: Km of 4-MU glucuronidation, Michaelis-Menten): 101 ± 6 µM

COc1cc(C=O)cc(OC)c1O [Syringaldehyde]
fold higher IC50 in comparison with vanillin, 4-MU UGT inhibition ([3]; RLM): 120 fold
fold more potent inhibition of 4-MU glucuronidation with RLM than with RKM [3]: 1.2 fold

COc1cc(C=O)ccc1O [Vanillin]
fold more potent inhibition of 4-MU glucuronidation with RLM than with RKM [3]: 2.6 fold

O=[N+]([O-])c1ccc(O)cc1 [p-NP, p-nitrophenol]
Vmax of p-NP glucuronidation ([4]; Michaelis-Menten): 9.320 ± 1.11 nmol min^–1 mg^–1
Km [4, 6]: 857 ± 68.3 µM
Vmax of p-NP glucuronidation ([5]; Michaelis-Menten): 43.04 ± 1.64 nmol min^–1 mg^–1
Km [5, 6]: 860 ± 86.8 µM
